Results: ChEMBL document CHEMBL3804777, “Identification and Preclinical Pharmacology of BMS-986104: A Differentiated S1P1 Receptor Modulator in Clinical Trials” (ACS Med Chem Lett, 2016)
Each block holds one compound with its values, some of them ahead of it. Active and inactive are the calls of the source. The rule behind the calls is not given here.

Legend:
[1] = Drug metabolism in BALB/c mouse whole blood assessed as whole blood phosphate area ratio at 10 uM after 4 hrs by LC/MS/MS analysis; type: ADME, tissue-based
How it was run: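 Mouse whole blood incubated with the amino-alcohol prodrug; phosphorylated product measured by LC/MS/MS after 4 h to give the relative extent of phosphate ester formation.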

Mus musculus [2] = test: Reduction of blood lymphocyte level in BALB/c mouse at 1 mg/kg administered through oral gavage after 24 hrs by hematology analysis; type: functional; parameters: scale not given: the % may be the effect or the level left
How it was run: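 Mice given a single oral 1 mg/kg dose; circulating lymphocytes counted 24 h later as the pharmacodynamic marker.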

Mus musculus [3] = test: Pulmonary toxicity in BALB/c mouse assessed as BAL protein levels at 30 mg/kg, po after 24 by hematology analysis (reference value: 8.2 to 8.3 mg/dL); type: organism-based; conditions: in vivo
Mus musculus [4] = test: Reduction in lymphocyte level in BALB/c mouse assessed as blood lymphocyte level at 30 mg/kg, po after 24 hrs by hematology analysis (reference value: 5.13 to 8.02 10^3/mm3); type: functional
Mus musculus [5] = test: Reduction in lymphocyte level in BALB/c mouse assessed as blood lymphocyte level at 0.5 mg/kg, po after 24 hrs by hematology analysis (reference value: 5.13 to 8.02 10^3/mm3); type: functional
Mus musculus [6] = test: Reduction in OASL2 gene expression in SCID mouse with CD45RBhiCD4+ T-cell transfer-induced colitis model of inflammatory bowel disease at 5 mg/kg, po dosed every other day for 5 weeks by RT-PCR method; type: functional; conditions: 840 h
How it was run: (§1)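 CD45RBhiCD4+ T-cell transfer colitis in mice; oral alternate-day dosing for 5 weeks, compared with vehicle. Read-outs: body weight, colon length, histological colon inflammation and tissue damage, and colon gene expression by RT-PCR (IFN-γ, IL-2, CD4, B220, CD11b, Fcgr4, Ifit1, OASL2).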

Mus musculus [7] = test: Reduction in CD4 gene expression in SCID mouse with CD45RBhiCD4+ T-cell transfer-induced colitis model of inflammatory bowel disease at 5 mg/kg, po dosed every other day for 5 weeks by RT-PCR method; type: functional; conditions: 840 h; how it was run: as §1
Mus musculus [8] = test: Reduction in IL2 gene expression in SCID mouse with CD45RBhiCD4+ T-cell transfer-induced colitis model of inflammatory bowel disease at 5 mg/kg, po dosed every other day for 5 weeks by RT-PCR method; type: functional; conditions: 840 h; how it was run: as §1
Mus musculus [9] = test: Pulmonary toxicity in BALB/c mouse assessed as BAL protein levels at 10 mg/kg, po after 24 by hematology analysis (reference value: 8.2 to 8.3 mg/dL); type: organism-based; conditions: in vivo
Mus musculus [10] = test: Reduction in Ifit1 gene expression in SCID mouse with CD45RBhiCD4+ T-cell transfer-induced colitis model of inflammatory bowel disease at 5 mg/kg, po dosed every other day for 5 weeks by RT-PCR method; type: functional; conditions: 840 h; how it was run: as §1
Mus musculus [11] = test: Reduction in CD11b gene expression in SCID mouse with CD45RBhiCD4+ T-cell transfer-induced colitis model of inflammatory bowel disease at 5 mg/kg, po dosed every other day for 5 weeks by RT-PCR method; type: functional; conditions: 840 h; how it was run: as §1
Mus musculus [12] = test: Reduction in body weight loss in SCID mouse with CD45RBhiCD4+ T-cell transfer-induced colitis model of inflammatory bowel disease at 1 mg/kg, po dosed daily for 5 weeks; type: functional, organism-based
How it was run: (§2)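 CD45RBhiCD4+ T-cell transfer colitis in mice; oral dosing at 1 mg/kg/day for 5 weeks, compared with vehicle. Read-outs: body weight, colon length, and colon gene expression by RT-PCR (IFN-γ, IL-2, CD4, B220, CD11b, Fcgr4, Ifit1, OASL2).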

Mus musculus [13] = test: Reduction in B220 gene expression in SCID mouse with CD45RBhiCD4+ T-cell transfer-induced colitis model of inflammatory bowel disease at 5 mg/kg, po dosed every other day for 5 weeks by RT-PCR method; type: functional; conditions: 840 h; how it was run: as §1
Mus musculus [14] = test: Reduction in lymphocyte level in BALB/c mouse assessed as blood lymphocyte level at 10 mg/kg, po after 24 hrs by hematology analysis (reference value: 5.13 to 8.02 10^3/mm3); type: functional
Mus musculus [15] = test: Reduction in IFNgamma gene expression in SCID mouse with CD45RBhiCD4+ T-cell transfer-induced colitis model of inflammatory bowel disease at 5 mg/kg, po dosed every other day for 5 weeks by RT-PCR method; type: functional; conditions: 840 h; how it was run: as §1
Mus musculus [16] = test: Pulmonary toxicity in BALB/c mouse assessed as BAL protein levels at 0.5 mg/kg, po after 24 by hematology analysis (reference value: 8.2 to 8.3 mg/dL); type: organism-based; conditions: in vivo
Mus musculus [17] = test: Induction of colon length shortening in SCID mouse with CD45RBhiCD4+ T-cell transfer-induced colitis model of inflammatory bowel disease at 1 mg/kg, po dosed daily for 5 weeeks; type: functional, organism-based; how it was run: as §2
Mus musculus [18] = test: Reduction in Fcgr4 gene expression in SCID mouse with CD45RBhiCD4+ T-cell transfer-induced colitis model of inflammatory bowel disease at 5 mg/kg, po dosed every other day for 5 weeks by RT-PCR method; type: functional; conditions: 840 h; how it was run: as §1
Heart [19] = test: Toxicity in guinea pig heart assessed as reduction in ventricular rate at 100 nM after 10 mins by ECG analysis; type: tissue-based, Cavia porcellus, Cardiac ventricle; conditions: 0.1 µM
How it was run: (§3)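 Isolated guinea pig hearts perfused with the phosphate at the stated concentrations; ventricular rate and atrioventricular conduction (third-degree AV block) monitored.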

Heart [20] = test: Toxicity in guinea pig heart assessed as third degree AV block at 300 nM after 10 mins by ECG analysis; type: tissue-based, Cavia porcellus; conditions: 0.3 µM; how it was run: as §3

- Ratio [1]: 0.02
Compound: CCCCCCC1CCc2cc(C3CCC(N)(CO)C3)ccc2C1 (stereo in doubt; 3g)

- Ratio [1]: 0.17
Compound: CCCCCCC1CCc2cc(C3CCC(N)(CO)C3)ccc2C1 (stereo in doubt; 3h)
- Activity (Mus musculus [2]): 60%

More lines, now with the values behind:

Compound: CCCCCCC1CCc2cc(C3CCC(N)(CO)C3)ccc2C1 (stereo in doubt; 3e)
- Ratio [1]: 0.03

Compound: CCCCCCC1CCc2cc(C3CCC(N)(CO)C3)ccc2C1 (stereo in doubt; 3f)
- Ratio [1]: 0.6
- Activity (Mus musculus [2]): 80%

Compound: CCCCCCCCc1ccc(CCC(N)(CO)CO)cc1 [FINGOLIMOD]
- Activity (Mus musculus [3]): 71 mg/dL
- Activity (Mus musculus [4]): 0.29 ×10³ /mm3
- Activity (Mus musculus [5]): 1.28 ×10³ /mm3
- inhibition in vivo at 5 mg/kg (Mus musculus [6]): 7%
- inhibition in vivo at 5 mg/kg (Mus musculus [7]): 60%
- inhibition in vivo at 5 mg/kg (Mus musculus [8]): 68%
- Activity (Mus musculus [9]): 34.2 mg/dL
- inhibition in vivo at 5 mg/kg (Mus musculus [10]): 16%
- inhibition in vivo at 5 mg/kg (Mus musculus [11]): 45%
- inhibition (Mus musculus [12]): Active
- inhibition in vivo at 5 mg/kg (Mus musculus [13]): 55%
- Activity (Mus musculus [14]): 0.92 ×10³ /mm3
- inhibition in vivo at 5 mg/kg (Mus musculus [15]): 30%
- Activity (Mus musculus [16]): 7.5 mg/dL
- Activity (Mus musculus [17]): Active
- inhibition in vivo at 5 mg/kg (Mus musculus [18]): 25%

Compound: CCc1cc(/C(C)=N/OCc2ccc(C3CCCCC3)c(C(F)(F)F)c2)ccc1CN1CC(C(=O)O)C1 [SIPONIMOD]
- Activity (Heart [19]): Toxic
- Activity (Heart [20]): Toxic
